NOD2 RIPK2 PPI: NOD2-RIPK2 protein interaction inhibition; O43353; CHO BLA complementation NOD2-RIPK2, CCF4 ratio; inhibition, % at 4.98 µM; 360,000 compounds, 0.38% hits; in the data active = inhibition above about 21%
UPR XBP1 act: activators of adaptive arm of unfolded protein response (XBP1); CHO-XBP1 luciferase reporter, IRE1-XBP1 UPR activation, luminescence; percent of tunicamycin response, DMSO as zero; activation, % at 20 µM; 330,000 compounds, 0.33% hits;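 active = versus positive control, 20 µM dose yields 30% or more activation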
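Material – CHO cell line with stable XBP1 luciferase reporter · Buffer or medium – F12 plus 10% FBS · Compound – single point, 20 µM final compound, 1% DMSO · Schedule – 16-18 h cell attachment at 37 °C, then 6 h compound exposure · Signal – Steady-Glo luminescence read · Benchmarks – high control tunicamycin 10 µg/mL final, low control DMSO vehicle only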
TLR4 MyD88 comp: TLR4-MyD88 interaction inhibition in cells; inhibition, % at 8.4 µM; O00206+Q99836; 200,000 compounds, 0.18% hits; HeLa CL3-4 TLR4/MyD88 BLA complementation, FRET ratio; in the data active = inhibition above about 25%
CHOP inhibitor: blocks CHOP induction under ER stress; CHO-K1 CHOP-promoter luciferase, tunicamycin-induced, 15-18 h; 220,000 compounds, 3.8% hits; inhibition, % at 10 µM;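 active = compounds that reduced the stress-induced luciferase reporter signal by more than about 70% of percent inhibition, limit read from the data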
CHOP UPR activ: activators of apoptotic arm of unfolded protein response (CHOP) | activation, % at 10 µM | CHO-CHOP luciferase reporter, UPR activation, luminescence; percent of tunicamycin response over DMSO baseline | AID 449763 | 330,000 compounds, 0.34% hits;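 active = at 10 µM dose, activation of 40% or more, normalized to positive control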
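Assay system: CHO cells with stable CHOP pathway luciferase reporter; Buffer or medium: F12 plus 10% serum; Times: 16-18 h cell attachment, then 6 h compound exposure, 37 °C; Signal: luciferase luminescence; Read-out basis: percent activation relative to tunicamycin control; Control set: tunicamycin high control, DMSO low control.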
TLR9-MyD88 inh: blocks human TLR9 binding to MyD88; inhibition, % at 4.98 µM; 340,000 compounds, 0.21% hits; CHO BLA complementation TLR9-MyD88, CCF4 FRET ratio; AID 504734;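 active = inhibition above the mean over all tested compounds plus 3 SD, cut at about 21% in these data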
CHOP inh conf: confirmation of CHOP induction inhibitors | CHO-CHOP promoter luciferase reporter, tunicamycin-induced, luminescence | AID 504437 | shares compounds with CHOP inhibitor | inhibition, % at 10 µM | 2,100 compounds, 45% hits;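 active = mean of three repeat readings of reporter signal inhibition above a set limit, cut at about 70% in these data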
UPR CHOP confirm: confirmation of apoptotic unfolded protein response (CHOP) activators; activation, % at 10 µM; AID 463112; shares compounds with CHOP UPR activ; 1,000 compounds, 64% hits; CHO-CHOP cells, CHOP-luciferase reporter luminescence; percent of tunicamycin response, DMSO as zero; in the data active = activation above about 33%
TLR9-MyD88 cf: confirmation of human TLR9-MyD88 binding inhibitors | CHO TLR9/MyD88 BLA complementation, CCF4 FRET ratio | shares compounds with TLR9-MyD88 inh | 680 compounds, 51% hits | AID 540250 | inhibition, % at 4.98 µM;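 active = mean inhibition across three repeats above about 21% taken from the earlier screen, limit read from the data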;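 also: blue over green emission ratio reports constitutive TLR9 MyD88 association via BLA complementation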
BLA counter-1: counter-screen for TLR9-MyD88 inhibitors: non-selective beta-lactamase inhibitors | 680 compounds, 7% hits | inhibition, % at 4.98 µM | shares compounds with TLR9-MyD88 inh | CHO-BLA cells, CCF4 FRET ratio, BLA reporter;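 active = mean inhibition above a 50% cutoff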;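 also: counterscreen of TLR9-MyD88 hits on CMV-driven BLA in CHO-K1 cells; higher means less blue over green ratio so more BLA blockade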
TLR9 CHO cytotox: CHO cell toxicity counter-screen for TLR9-MyD88 inhibitors | shares compounds with TLR9-MyD88 inh | TLR9-MyD88 CHO cells cytotoxicity, luminescence | AID 588336 | 680 compounds, 39% hits | inhibition, % at 4.98 µM; in the data active = inhibition above about 11%
NOD2-RIPK2 conf: confirmation of human NOD2-RIPK2 interaction inhibitors; shares compounds with NOD2 RIPK2 PPI; CHO cells, NOD2-RIPK2 BLA complementation, CCF4 FRET; inhibition, % at 4.98 µM; 1,200 compounds, 70% hits;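 active = mean inhibition across replicates above a set limit taken from the earlier primary screen, cut at about 21% in these data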
BLA counter-2: NOD2-RIPK2 counterscreen BLA reporter activity; shares compounds with NOD2 RIPK2 PPI; CHO BLA reporter, CCF4 FRET ratio; inhibition, % at 4.98 µM; 1,200 compounds, 57% hits;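 active = mean inhibition above the low-control mean inhibition plus three low-control SD, cut at about 11% in these data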
A number is an active result; - = inactive; . = not tested or not shown. The sample as a whole holds a higher share of hits than the screen did.

SMILES | NOD2 RIPK2 PPI | UPR XBP1 act | TLR4 MyD88 comp | CHOP inhibitor | CHOP UPR activ | TLR9-MyD88 inh | UPR CHOP confirm | others
COc1ccc(CCNc2cn[nH]c(=O)c2Cl)cc1OC | - | - | - | - | - | - | .
CCCC/C(O)=C1\C(=O)CC(C)(C)CC1=NCCCCCC(=O)O | - | - | - | - | - | - | .
S=C1SCN(Cc2ccco2)CN1Cc1ccco1 | - | - | . | - | 59 | - | 47
COCCCNC(=O)Cn1cnc(C(=O)Nc2ccc(C)c(C)c2)n1 | - | - | . | . | - | - | .
O=C(c1cccs1)N(C(=O)c1cccs1)c1ccc(Br)cn1 | - | 86 | - | - | 98 | - | 59
Cc1sc2nc(C(C)C)nc(SCC(=O)NC3CC3)c2c1C | - | - | . | . | - | - | .
O=C(CCNC(=O)c1ccccc1Cl)NCCc1ccc(Cl)cc1 | - | - | . | . | - | - | .
O=C(N/N=C/c1ccccn1)c1cc(-c2ccc(Br)cc2)nc2ccccc12 | - | - | . | - | 331 | - | 265
CCCCCCn1c(-c2ccco2)nc2oc3cc(OC)ccc3c(=O)c2c1=O | - | - | - | 96 | - | - | . | CHOP inh conf=107
COc1cccc2sc(Nc3nnc(-c4cccs4)o3)nc12 | - | - | - | . | 55 | - | 60
CCOc1cc(/C=C\[N+](=O)[O-])ccc1OCC(=O)Nc1ccccc1C | 89 | - | - | 108 | - | - | . | CHOP inh conf=136;NOD2-RIPK2 conf=97;BLA counter-2=13
O=C(CCNC(=O)c1ccccc1Cl)Nc1ccc(S(=O)(=O)N2CCOCC2)cc1 | - | . | . | . | . | - | .
Oc1[nH]c2ccccc2c1N=NC(=S)NCCc1ccccc1 | - | . | - | 105 | . | - | . | CHOP inh conf=76
COc1ccc(NC(=O)CN2CCOCC2)cc1 | - | - | - | - | - | - | .
CC(=O)N(CCN(C(C)=O)c1ccccc1)c1ccccc1 | - | - | - | - | - | - | .
CC(C)(C=O)C1=CC(=O)c2ccccc2C1=O | 23 | . | - | 98 | . | - | . | CHOP inh conf=-;NOD2-RIPK2 conf=86;BLA counter-2=-
CCN1C(=O)c2cccc3c(NS(=O)(=O)c4ccc(NC(C)=O)cc4)ccc1c23 | - | - | - | - | - | - | .
O=[N+]([O-])c1ccc(Sc2nc3ccccc3o2)c([N+](=O)[O-])c1 | 30 | - | - | 109 | - | - | . | CHOP inh conf=122;NOD2-RIPK2 conf=60;BLA counter-2=-
Cc1cc(Nc2ccc(Cl)cc2)nc(NCc2ccccc2)n1 | - | - | - | 107 | - | - | . | CHOP inh conf=81
CC(=O)N(C1=C(Cl)C(=O)c2ccccc2C1=O)C1CCCCC1 | 54 | - | . | 102 | 53 | 49 | - | CHOP inh conf=113;TLR9-MyD88 cf=78;BLA counter-1=-;TLR9 CHO cytotox=100;NOD2-RIPK2 conf=92;BLA counter-2=34
O=c1oc2ccccc2c(Cl)c1CN1CCCCC1 | 40 | - | - | 107 | - | 23 | . | CHOP inh conf=123;TLR9-MyD88 cf=75;BLA counter-1=-;TLR9 CHO cytotox=96;NOD2-RIPK2 conf=95;BLA counter-2=14
O=C(CN1c2cccc3cccc(c23)S1(=O)=O)NCCc1ccc(F)cc1 | - | - | . | . | - | - | .
O=C(CCCN1C(=O)/C(=C/c2ccccc2Cl)SC1=S)NNC(=O)c1cccnc1 | - | - | . | - | - | - | .
O=c1c2ccccc2sn1-c1ccccc1 | 77 | - | - | 108 | - | 54 | . | CHOP inh conf=-;NOD2-RIPK2 conf=50;BLA counter-2=-
O=C(N/N=C/c1ccccn1)c1cc(-c2ccc(Cl)cc2)nc2ccccc12 | - | - | - | 83 | 264 | - | 290
SMILES | NOD2 RIPK2 PPI | UPR XBP1 act | TLR4 MyD88 comp | CHOP inhibitor | CHOP UPR activ | TLR9-MyD88 inh | UPR CHOP confirm | others
COC(=O)c1c(NC(=O)c2ccc([N+](=O)[O-])o2)sc2c1CCN(C(C)C)C2 | - | - | . | . | 71 | - | 56
COc1ccc(N2C(=O)C3CC(C)=C(C)CC3C2=O)c(OC)c1 (centres undefined) | - | - | - | - | - | - | .
Cc1cc(Cl)c(S(N)(=O)=O)cc1OCC(=O)NC1CCCCC1 | - | - | . | . | - | - | .
O=[N+]([O-])c1ccc2nc(Cl)nc(-c3ccccc3)c2c1 | - | - | . | . | 106 | - | 87
O=C1CN(C(=O)CN2CCN(S(=O)(=O)c3ccccc3)CC2)c2ccccc2N1 | - | . | . | . | . | - | .
Cc1ccc(-n2nc(C)c3c2OC(N)=C(C#N)C3c2ccncc2)cc1 (centres undefined) | - | - | - | - | - | - | .
Nc1c(C(=O)Nc2ccccc2F)sc2nc(-c3cccnc3)ccc12 | 21.3 | - | . | 97.2 | - | 38.3 | . | CHOP inh conf=77.1;TLR9-MyD88 cf=28.0;BLA counter-1=-;TLR9 CHO cytotox=-;NOD2-RIPK2 conf=46.1;BLA counter-2=63.8
Cn1c(=O)[nH]c(=O)c2c1nc([N+](=O)[O-])n2Cc1ccccc1 | 59.2 | - | . | 106.5 | - | 21.8 | . | CHOP inh conf=121.3;TLR9-MyD88 cf=25.7;BLA counter-1=-;TLR9 CHO cytotox=99.4;NOD2-RIPK2 conf=31.0;BLA counter-2=-
COc1c2occc2c(OC)c2c(=O)cc(C(F)(F)F)oc12 | - | - | - | - | - | - | .
CCCC(=O)OCCNc1cc(Sc2nc3ccccc3[nH]2)c2nonc2c1[N+](=O)[O-] | 74.8 | - | - | 109.9 | - | 32.2 | . | CHOP inh conf=137.6;TLR9-MyD88 cf=67.7;BLA counter-1=-;TLR9 CHO cytotox=97.8;NOD2-RIPK2 conf=91.5;BLA counter-2=43.4
CCCCc1ccc(S(=O)(=O)NCCCN2CCCC2=O)cc1 | - | - | . | . | - | - | .
O=C1CC(Sc2nnnn2-c2ccccc2)C(=O)N1c1cccc(Cl)c1 (centres undefined) | 56.6 | - | - | 110.2 | - | 21.6 | . | CHOP inh conf=111.4;TLR9-MyD88 cf=-;BLA counter-1=-;TLR9 CHO cytotox=98.4;NOD2-RIPK2 conf=57.8;BLA counter-2=12.3
